Where “and” joins values, the source holds several entries; their conditions need not be identical. Equal values may be shown once.
Test system: HEK-293T
Test: Multiplex assay against HEK293T;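 on Population Tubulin-Different-Phenotype (%): share of the cells with healthy nuclei that show this phenotype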
Type: toxicity, cell-based
Conditions: human
Method in brief: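 Compound was added to live cells that had been stained at seeding with Hoechst33342, BioTracker Green Microtubule Cytoskeleton Dye, MitoTracker Red and Annexin V Alexa Fluor 680, and imaging followed on a CQ1 microscope at 37°C and 5% CO2. CellPathfinder machine-learning gating divided cells into Hoechst high-intensity objects or normal cells, normal cells into healthy, pyknosed or fragmented nuclei, and pyknosed cells into mitotic or apoptotic. Tubulin, mitochondrial-mass and membrane-permeability phenotypes are per cents of healthy-nucleus cells.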

[1] = 12 h, 10 µM, compound concentration 10 uM, replicate 1
[2] = 12 h, 10 µM, compound concentration 10 uM, replicate 2
[3] = 24 h, 10 µM, compound concentration 10 uM, replicate 1
[4] = 24 h, 10 µM, compound concentration 10 uM, replicate 2
[5] = 12 h, 1 µM, compound concentration 1 uM, replicate 1
[6] = 12 h, 1 µM, compound concentration 1 uM, replicate 2
[7] = 24 h, 1 µM, compound concentration 1 uM, replicate 1
[8] = 24 h, 1 µM, compound concentration 1 uM, replicate 2
[9] = 48 h, 1 µM, compound concentration 1 uM, replicate 1
[10] = 48 h, 1 µM, compound concentration 1 uM, replicate 2
[11] = 48 h, 10 µM, compound concentration 10 uM, replicate 1
[12] = 48 h, 10 µM, compound concentration 10 uM, replicate 2

`Cc1cc(NC(=O)c2cccc(S(F)(F)(F)(F)F)c2)cc(-n2ccn3nc(-c4cccnc4)cc23)c1` [BAY-309] was tested, and the “Population Fragmented Nuclei (%)” value [1] was 16% and 13%, the “Population Healthy Nuclei (%)” value [1] was 34% and 63% and the “Population Hoechst High Intensity Objects (%)” value [1] was 16% and 9%. The “Population Membrane Permeable-Phenotype (%)” value [1] was 25% and 14%, the “Population Mitochondria Different-Phenotype (%)” value [1] was 32% and 12% and the “Population Mitotic Cells (%)” value [1] was 34% and 83%. For the same compound, the “Population Normal (%)” value [1] was 83% and 90%, the “Population Pyknosed Nuclei (%)” value [1] was 48% and 23% and the “Population Tubulin-Different-Phenotype (%)” value [1] was 86% and 41%. The “Total Cell Count” value [1] was 619 and 653, the “Population Fragmented Nuclei (%)” value [2] was 3% and 2% and the “Population Healthy Nuclei (%)” value [2] was 87% and 72%. The “Population Hoechst High Intensity Objects (%)” value [2] was 2% and 4%, the “Population Membrane Permeable-Phenotype (%)” value [2] was 16% and 17% and the “Population Mitotic Cells (%)” value [2] was 92% and 54%. The “Population Normal (%)” value [2] was 97% and 95%, the “Population Tubulin-Different-Phenotype (%)” value [2] was 59% and 98% and the “Total Cell Count” value [2] was 1524 and 975. The “Population Fragmented Nuclei (%)” value [3] was 19% and 9%, the “Population Healthy Nuclei (%)” value [3] was 29% and 77% and the “Population Hoechst High Intensity Objects (%)” value [3] was 16% and 7%. The “Population Membrane Permeable-Phenotype (%)” value [3] was 10% and 21%, the “Population Normal (%)” value [3] was 83% and 92% and the “Population Tubulin-Different-Phenotype (%)” value [3] was 85% and 66%. For the same compound, the “Total Cell Count” value [3] was 590 and 755, the “Population Healthy Nuclei (%)” value [4] was 79% and 66% and the “Population Hoechst High Intensity Objects (%)” value [4] was 3% and 6%. For the same compound, the “Population Mitotic Cells (%)” value [4] was 94% and 45%, the “Population Normal (%)” value [4] was 96% and 93% and the “Population Tubulin-Different-Phenotype (%)” value [4] was 67% and 98%. For the same compound, the “Total Cell Count” value [4] was 2348 and 996.

In the case of `Cc1c[nH]c2nccc(Oc3c(F)cc(Nc4cc(Cl)nc(N)n4)cc3F)c12` [BAY-549], the “Population Apoptotic (%)” value [5] is reported as 37%, the “Population Fragmented Nuclei (%)” value [5] is reported as 15% and the “Population Healthy Nuclei (%)” value [5] is reported as 32%. The “Population Hoechst High Intensity Objects (%)” value [5] was 12%, the “Population Membrane Permeable-Phenotype (%)” value [5] was 0% and the “Population Mitochondria Different-Phenotype (%)” value [5] was 71%. For the same compound, the “Population Mitotic Cells (%)” value [5] was 62%, the “Population Normal (%)” value [5] was 87% and the “Population Pyknosed Nuclei (%)” value [5] was 52%. For the same compound, the “Population Tubulin-Different-Phenotype (%)” value [5] was 31%, the “Total Cell Count” value [5] was 310 and the “Population Apoptotic (%)” value [6] was 13%. The “Population Fragmented Nuclei (%)” value [6] was 7%, the “Population Healthy Nuclei (%)” value [6] was 54% and the “Population Hoechst High Intensity Objects (%)” value [6] was 4%. The “Population Membrane Permeable-Phenotype (%)” value [6] was 8%, the “Population Mitochondria Different-Phenotype (%)” value [6] was 8% and the “Population Mitotic Cells (%)” value [6] was 86%. For the same compound, the “Population Normal (%)” value [6] was 95%, the “Population Pyknosed Nuclei (%)” value [6] was 37% and the “Population Tubulin-Different-Phenotype (%)” value [6] was 14%. For the same compound, the “Total Cell Count” value [6] was 236, the “Population Apoptotic (%)” value [1] was 45% and the “Population Fragmented Nuclei (%)” value [1] was 9%. For the same compound, the “Population Healthy Nuclei (%)” value [1] was 45%, the “Population Hoechst High Intensity Objects (%)” value [1] was 8% and the “Population Mitochondria Different-Phenotype (%)” value [1] was 65%. For the same compound, the “Population Mitotic Cells (%)” value [1] was 54%, the “Population Normal (%)” value [1] was 91% and the “Population Pyknosed Nuclei (%)” value [1] was 44%. The “Population Tubulin-Different-Phenotype (%)” value [1] was 5%, the “Total Cell Count” value [1] was 370 and the “Population Apoptotic (%)” value [2] was 16%. For the same compound, the “Population Fragmented Nuclei (%)” value [2] was 5%, the “Population Healthy Nuclei (%)” value [2] was 42% and the “Population Hoechst High Intensity Objects (%)” value [2] was 3%. For the same compound, the “Population Membrane Permeable-Phenotype (%)” value [2] was 0%, the “Population Mitochondria Different-Phenotype (%)” value [2] was 11% and the “Population Mitotic Cells (%)” value [2] was 83%. The “Population Normal (%)” value [2] was 96%, the “Population Pyknosed Nuclei (%)” value [2] was 52% and the “Population Tubulin-Different-Phenotype (%)” value [2] was 1%. For the same compound, the “Total Cell Count” value [2] was 247, the “Population Apoptotic (%)” value [7] was 45% and the “Population Fragmented Nuclei (%)” value [7] was 14%. The “Population Healthy Nuclei (%)” value [7] was 32%, the “Population Hoechst High Intensity Objects (%)” value [7] was 10% and the “Population Membrane Permeable-Phenotype (%)” value [7] was 2%. For the same compound, the “Population Mitochondria Different-Phenotype (%)” value [7] was 47%, the “Population Mitotic Cells (%)” value [7] was 54% and the “Population Normal (%)” value [7] was 89%. The “Population Pyknosed Nuclei (%)” value [7] was 52%, the “Population Tubulin-Different-Phenotype (%)” value [7] was 25% and the “Total Cell Count” value [7] was 284. The “Population Apoptotic (%)” value [8] was 18%, the “Population Fragmented Nuclei (%)” value [8] was 13% and the “Population Healthy Nuclei (%)” value [8] was 66%. For the same compound, the “Population Hoechst High Intensity Objects (%)” value [8] was 3%, the “Population Membrane Permeable-Phenotype (%)” value [8] was 8% and the “Population Mitochondria Different-Phenotype (%)” value [8] was 10%. The “Population Mitotic Cells (%)” value [8] was 81%, the “Population Normal (%)” value [8] was 96% and the “Population Pyknosed Nuclei (%)” value [8] was 19%. For the same compound, the “Population Tubulin-Different-Phenotype (%)” value [8] was 7%, the “Total Cell Count” value [8] was 255 and the “Population Apoptotic (%)” value [3] was 48%. For the same compound, the “Population Fragmented Nuclei (%)” value [3] was 11%, the “Population Healthy Nuclei (%)” value [3] was 41% and the “Population Hoechst High Intensity Objects (%)” value [3] was 9%. For the same compound, the “Population Mitochondria Different-Phenotype (%)” value [3] was 51%, the “Population Mitotic Cells (%)” value [3] was 51% and the “Population Normal (%)” value [3] was 90%. For the same compound, the “Population Pyknosed Nuclei (%)” value [3] was 46%, the “Population Tubulin-Different-Phenotype (%)” value [3] was 4% and the “Total Cell Count” value [3] was 375. The “Population Apoptotic (%)” value [4] was 31%, the “Population Fragmented Nuclei (%)” value [4] was 6% and the “Population Healthy Nuclei (%)” value [4] was 49%. The “Population Hoechst High Intensity Objects (%)” value [4] was 2%, the “Population Membrane Permeable-Phenotype (%)” value [4] was 0% and the “Population Mitochondria Different-Phenotype (%)” value [4] was 21%. The “Population Mitotic Cells (%)” value [4] was 68%, the “Population Normal (%)” value [4] was 97% and the “Population Pyknosed Nuclei (%)” value [4] was 44%. The “Population Tubulin-Different-Phenotype (%)” value [4] was 5%, the “Total Cell Count” value [4] was 233 and the “Population Apoptotic (%)” value [9] was 48%. For the same compound, the “Population Fragmented Nuclei (%)” value [9] was 29%, the “Population Healthy Nuclei (%)” value [9] was 34% and the “Population Hoechst High Intensity Objects (%)” value [9] was 9%. For the same compound, the “Population Membrane Permeable-Phenotype (%)” value [9] was 1%, the “Population Mitochondria Different-Phenotype (%)” value [9] was 24% and the “Population Mitotic Cells (%)” value [9] was 51%. For the same compound, the “Population Normal (%)” value [9] was 90%, the “Population Pyknosed Nuclei (%)” value [9] was 36% and the “Population Tubulin-Different-Phenotype (%)” value [9] was 24%. The “Total Cell Count” value [9] was 307, the “Population Apoptotic (%)” value [10] was 28% and the “Population Fragmented Nuclei (%)” value [10] was 25%. The “Population Healthy Nuclei (%)” value [10] was 64%, the “Population Hoechst High Intensity Objects (%)” value [10] was 2% and the “Population Membrane Permeable-Phenotype (%)” value [10] was 8%. For the same compound, the “Population Mitochondria Different-Phenotype (%)” value [10] was 4%, the “Population Mitotic Cells (%)” value [10] was 71% and the “Population Normal (%)” value [10] was 97%. For the same compound, the “Population Pyknosed Nuclei (%)” value [10] was 10%, the “Population Tubulin-Different-Phenotype (%)” value [10] was 10% and the “Total Cell Count” value [10] was 336. For the same compound, the “Population Apoptotic (%)” value [11] was 60%, the “Population Fragmented Nuclei (%)” value [11] was 16% and the “Population Healthy Nuclei (%)” value [11] was 34%. The “Population Hoechst High Intensity Objects (%)” value [11] was 9%, the “Population Mitochondria Different-Phenotype (%)” value [11] was 45% and the “Population Mitotic Cells (%)” value [11] was 39%. For the same compound, the “Population Normal (%)” value [11] was 90%, the “Population Pyknosed Nuclei (%)” value [11] was 48% and the “Population Tubulin-Different-Phenotype (%)” value [11] was 6%. The “Total Cell Count” value [11] was 330, the “Population Apoptotic (%)” value [12] was 56% and the “Population Fragmented Nuclei (%)” value [12] was 4%. The “Population Healthy Nuclei (%)” value [12] was 47%, the “Population Hoechst High Intensity Objects (%)” value [12] was 3% and the “Population Membrane Permeable-Phenotype (%)” value [12] was 1%. The “Population Mitochondria Different-Phenotype (%)” value [12] was 10%, the “Population Mitotic Cells (%)” value [12] was 43% and the “Population Normal (%)” value [12] was 96%. The “Population Pyknosed Nuclei (%)” value [12] was 47%, the “Population Tubulin-Different-Phenotype (%)” value [12] was 8% and the “Total Cell Count” value [12] was 219.

From ChEMBL document CHEMBL4689842, “EUbOPEN Chemogenomics Library wave 1” (2021)
